Values joined by “and” are separate entries in the source; they are usually repeats but may differ in a detail not shown here. Equal values may be shown once.
Legend:
Fibroblast = assay: Multiplex assay against human fibroblast; format: toxicity, cell-based
Method in brief: (§1)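 Per cents of healthy-nucleus cells form the tubulin, mitochondrial-mass and membrane-permeability phenotype values. Live cells were stained at seeding with Hoechst33342, BioTracker Green Microtubule Cytoskeleton Dye, MitoTracker Red and Annexin V Alexa Fluor 680. After compound addition they were imaged on a CQ1 microscope at 37°C and 5% CO2, and CellPathfinder machine-learning gating split them into Hoechst high-intensity objects or normal cells, normal cells into healthy, pyknosed or fragmented nuclei, and pyknosed cells into mitotic or apoptotic.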

HEK-293T = assay: Multiplex assay against HEK293T; format: toxicity, cell-based; conditions: human; method in brief: as §1
[1] = 12 h, 1 µM, compound concentration 1 uM
[2] = 12 h, 10 µM, compound concentration 10 uM
[3] = 24 h, 1 µM, compound concentration 1 uM
[4] = 24 h, 10 µM, compound concentration 10 uM
[5] = 48 h, 1 µM, compound concentration 1 uM
[6] = 48 h, 10 µM, compound concentration 10 uM

CC1(COc2ccc3c(c2)ncn3-c2ccc3cccc(N4CCC(N)CC4)c3n2)COC1 [CRENOLANIB]
Population Fragmented Nuclei (%) (Fibroblast; [1]): 27% and 33% | Population Healthy Nuclei (%) (Fibroblast; [1]): 60% and 47% | Population Hoechst High Intensity Objects (%) (Fibroblast; [1]): 2% and 4% | Population Membrane Permeable-Phenotype (%) (Fibroblast; [1]): 0% and 7% | Population Mitochondria Different-Phenotype (%) (Fibroblast; [1]): 4% and 9% | Population Mitotic Cells (%) (Fibroblast; [1]): 38% and 81% | Population Normal (%) (Fibroblast; [1]): 97% and 95% | Population Pyknosed Nuclei (%) (Fibroblast; [1]): 12% and 18% | Population Tubulin-Different-Phenotype (%) (Fibroblast; [1]): 48% and 67% | Population Apoptotic (%) (Fibroblast; [2]): 33% and 34% | Population Fragmented Nuclei (%) (Fibroblast; [2]): 21% and 29% | Population Healthy Nuclei (%) (Fibroblast; [2]): 48% and 40% | Population Hoechst High Intensity Objects (%) (Fibroblast; [2]): 4% and 13% | Population Membrane Permeable-Phenotype (%) (Fibroblast; [2]): 2% and 6% | Population Mitochondria Different-Phenotype (%) (Fibroblast; [2]): 6% and 9% | Population Mitotic Cells (%) (Fibroblast; [2]): 66% and 65% | Population Normal (%) (Fibroblast; [2]): 95% and 86% | Population Pyknosed Nuclei (%) (Fibroblast; [2]): 30% | Population Tubulin-Different-Phenotype (%) (Fibroblast; [2]): 43% and 48% | Population Apoptotic (%) (Fibroblast; [3]): 92% and 50% | Population Fragmented Nuclei (%) (Fibroblast; [3]): 29% and 41% | Population Healthy Nuclei (%) (Fibroblast; [3]): 60% and 48% | Population Hoechst High Intensity Objects (%) (Fibroblast; [3]): 0% and 1% | Population Membrane Permeable-Phenotype (%) (Fibroblast; [3]): 0% and 4% | Population Mitochondria Different-Phenotype (%) (Fibroblast; [3]): 9% | Population Normal (%) (Fibroblast; [3]): 99% and 98% | Population Pyknosed Nuclei (%) (Fibroblast; [3]): 9% and 10% | Population Tubulin-Different-Phenotype (%) (Fibroblast; [3]): 61% and 63% | Population Apoptotic (%) (Fibroblast; [4]): 36% and 34% | Population Fragmented Nuclei (%) (Fibroblast; [4]): 23% and 25% | Population Healthy Nuclei (%) (Fibroblast; [4]): 51% and 46% | Population Hoechst High Intensity Objects (%) (Fibroblast; [4]): 16% and 17% | Population Membrane Permeable-Phenotype (%) (Fibroblast; [4]): 0% and 6% | Population Mitochondria Different-Phenotype (%) (Fibroblast; [4]): 8% and 6% | Population Mitotic Cells (%) (Fibroblast; [4]): 63% and 65% | Population Normal (%) (Fibroblast; [4]): 83% and 82% | Population Pyknosed Nuclei (%) (Fibroblast; [4]): 24% and 28% | Population Tubulin-Different-Phenotype (%) (Fibroblast; [4]): 23% and 38% | Population Fragmented Nuclei (%) (Fibroblast; [5]): 32% and 44% | Population Healthy Nuclei (%) (Fibroblast; [5]): 60% and 44% | Population Hoechst High Intensity Objects (%) (Fibroblast; [5]): 1% and 0% | Population Membrane Permeable-Phenotype (%) (Fibroblast; [5]): 0% and 5% | Population Mitochondria Different-Phenotype (%) (Fibroblast; [5]): 8% and 7% | Population Normal (%) (Fibroblast; [5]): 98% and 99% | Population Pyknosed Nuclei (%) (Fibroblast; [5]): 7% and 12% | Population Tubulin-Different-Phenotype (%) (Fibroblast; [5]): 55% and 74% | Population Apoptotic (%) (Fibroblast; [6]): 42% and 37% | Population Fragmented Nuclei (%) (Fibroblast; [6]): 16% and 23% | Population Healthy Nuclei (%) (Fibroblast; [6]): 62% and 42% | Population Hoechst High Intensity Objects (%) (Fibroblast; [6]): 24% and 21% | Population Membrane Permeable-Phenotype (%) (Fibroblast; [6]): 1% | Population Mitochondria Different-Phenotype (%) (Fibroblast; [6]): 6% | Population Mitotic Cells (%) (Fibroblast; [6]): 57% and 62% | Population Normal (%) (Fibroblast; [6]): 75% and 78% | Population Pyknosed Nuclei (%) (Fibroblast; [6]): 21% and 33% | Population Tubulin-Different-Phenotype (%) (Fibroblast; [6]): 23% and 27% | Population Apoptotic (%) (HEK-293T; [1]): 58% and 34% | Population Fragmented Nuclei (%) (HEK-293T; [1]): 14% and 10% | Population Healthy Nuclei (%) (HEK-293T; [1]): 79% and 80% | Population Hoechst High Intensity Objects (%) (HEK-293T; [1]): 3% and 6% | Population Membrane Permeable-Phenotype (%) (HEK-293T; [1]): 2% and 1% | Population Mitochondria Different-Phenotype (%) (HEK-293T; [1]): 23% and 51% | Population Mitotic Cells (%) (HEK-293T; [1]): 41% and 65% | Population Normal (%) (HEK-293T; [1]): 96% and 93% | Population Pyknosed Nuclei (%) (HEK-293T; [1]): 6% and 8% | Population Tubulin-Different-Phenotype (%) (HEK-293T; [1]): 46% and 51% | Total Cell Count (HEK-293T; [1]): 412 and 332 | Population Apoptotic (%) (HEK-293T; [2]): 69% and 55% | Population Fragmented Nuclei (%) (HEK-293T; [2]): 67% and 64% | Population Healthy Nuclei (%) (HEK-293T; [2]): 13% and 17% | Population Hoechst High Intensity Objects (%) (HEK-293T; [2]): 67% and 69% | Population Membrane Permeable-Phenotype (%) (HEK-293T; [2]): 0% | Population Mitochondria Different-Phenotype (%) (HEK-293T; [2]): 84% and 90% | Population Mitotic Cells (%) (HEK-293T; [2]): 30% and 45% | Population Normal (%) (HEK-293T; [2]): 32% and 30% | Population Pyknosed Nuclei (%) (HEK-293T; [2]): 18% and 17% | Population Tubulin-Different-Phenotype (%) (HEK-293T; [2]): 68% and 50% | Total Cell Count (HEK-293T; [2]): 423 and 376 | Population Apoptotic (%) (HEK-293T; [3]): 29% and 45% | Population Fragmented Nuclei (%) (HEK-293T; [3]): 20% and 15% | Population Healthy Nuclei (%) (HEK-293T; [3]): 66% and 73% | Population Hoechst High Intensity Objects (%) (HEK-293T; [3]): 2% and 6% | Population Membrane Permeable-Phenotype (%) (HEK-293T; [3]): 2% and 1% | Population Mitochondria Different-Phenotype (%) (HEK-293T; [3]): 22% and 33% | Population Mitotic Cells (%) (HEK-293T; [3]): 70% and 54% | Population Normal (%) (HEK-293T; [3]): 97% and 93% | Population Pyknosed Nuclei (%) (HEK-293T; [3]): 12% and 11% | Population Tubulin-Different-Phenotype (%) (HEK-293T; [3]): 23% and 35% | Total Cell Count (HEK-293T; [3]): 547 and 415 | Population Apoptotic (%) (HEK-293T; [4]): 72% | Population Fragmented Nuclei (%) (HEK-293T; [4]): 60% and 69% | Population Healthy Nuclei (%) (HEK-293T; [4]): 16% and 15% | Population Hoechst High Intensity Objects (%) (HEK-293T; [4]): 56% and 63%
